According to ChEMBL document CHEMBL1145589, “Discovery of benzamide tetrahydro-4H-carbazol-4-ones as novel small molecule inhibitors of Hsp90” (Bioorg Med Chem Lett, 2008):

Tests used:
SK-BR-3 [1] = experiment: Inhibition of Her2 degradation in human SKBR3 cells by ELISA; assay type: functional, cell-based
Procedure, shortened: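 Cellular ELISA in SKBR3 cells treated 24 h with compound, then methanol-fixed; Her2 detected with mouse anti-Her2 primary and peroxidase-conjugated anti-mouse secondary antibody; IC50 determined.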

[2] = Binding affinity to Hsp90 in pig spleen extract by Bradford protein assay; assay type: tissue-based, Sus scrofa
[3] = Inhibition of pErk in AU565 cells; assay type: cell-based
A-375 [4] = experiment: Inhibition of cell proliferation in human A375 cells; assay type: functional, cell-based
Procedure, shortened: (§1)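 Cells seeded in 96-well plates; compound added 24 h later, then growth continued for a further 72 or 144 h depending on the line's growth rate before proliferation was measured.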

A-375 [5] = experiment: Induction of Hsp70 in human A375 cells; assay type: functional, cell-based
Procedure, shortened: (§2)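 High content imaging: A375 cells treated 24 h with compound, fixed in 4% PBS-buffered formalin, probed with anti-Hsp70 or anti-phospho-S6 primary antibodies, then TRITC- or FITC-conjugated secondaries, and imaged.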

MDA-MB-231 = experiment: Inhibition of cell proliferation in human MDA-MB-231 cells; assay type: functional, cell-based; procedure, shortened: as §1
SK-MEL-5 = experiment: Inhibition of cell proliferation in human SKMEL5 cells; assay type: functional, cell-based; procedure, shortened: as §1
[6] = Inhibition of pS6 in A375 cells; assay type: cell-based; details: A-375; procedure, shortened: as §2
MCF7 = experiment: Inhibition of cell proliferation in human MCF7 cells; assay type: functional, cell-based; procedure, shortened: as §1
NCI-H460 = experiment: Inhibition of cell proliferation in human NCI-H460 cells; assay type: functional, cell-based; procedure, shortened: as §1
SW-620 = experiment: Inhibition of cell proliferation in human SW620 cells; assay type: functional, cell-based; procedure, shortened: as §1
SK-BR-3 [7] = experiment: Inhibition of Her2 degradation in human SKBR3 cells
HT-29 = experiment: Inhibition of cell proliferation in human HT29 cells; assay type: functional, cell-based; procedure, shortened: as §1
LNCaP = experiment: Inhibition of cell proliferation in human LNCAP cells; assay type: functional, cell-based; procedure, shortened: as §1
PC-3 = experiment: Inhibition of cell proliferation in human PC3 cells; assay type: functional, cell-based; procedure, shortened: as §1

Structure (SMILES) | IC50 (SK-BR-3 [1]) [nM] | Kd [2] [nM] | other results
CC1CC(=O)c2c(n(-c3ccc(C(N)=O)c(NC4CC4)c3)c3ccccc23)C1 (centres undefined) | 7000 |  | 
NC(=O)c1ccc(-n2c3c(c4ccccc42)C(=O)CCC3)cc1NC1CCC(O)CC1 (centres undefined) | 1200 | 900 | 
NC(=O)c1ccc(-n2c3c(c4ccccc42)C(=O)CCC3)cc1NC1CC1 | 5400 | 350 | 
CC1(C)CC(=O)c2c(n(-c3ccc(C(N)=O)c(Nc4ccccc4)c3)c3ccccc23)C1 |  | > 10000 | 
CC1(C)CC(=O)c2c(n(-c3ccc(C(N)=O)cc3)c3ccccc23)C1 | > 50000 | 750 | 
NC(=O)c1ccc(-n2c3c(c4ccccc42)C(=O)CCC3)cc1NCc1ccncc1 | 5000 | 820 | 
NC(=O)c1ccc(-n2c3c(c4ccccc42)C(=O)CCC3)cc1NCCN1CCCC1 | 31000 | 1900 | 
CCCNc1cc(-n2c3c(c4ccccc42)C(=O)CCC3)ccc1C(N)=O | 5300 | 350 | 
NC(=O)c1ccc(-n2c3c(c4ccccc42)C(=O)CCC3)cc1 | > 50000 | 1800 | 
CC1CC(=O)c2c(n(-c3ccc(C(N)=O)c(NCC4CC4)c3)c3ccccc23)C1 (centres undefined) | 6900 | 2900 | 
NC(=O)c1ccc(-n2c3c(c4cc(F)ccc42)C(=O)CCC3)cc1NN1CCOCC1 | 1600 | 270 | 
COCCNc1cc(-n2c3c(c4cc(F)ccc42)C(=O)CCC3)ccc1C(N)=O | 4100 | 780 | 
NC(=O)c1ccc(-n2c3c(c4cc(F)ccc42)C(=O)CCC3)cc1NCc1cccnc1 | 6500 | 1100 | 
CC1(C)CC(=O)c2c(n(-c3ccc(C(N)=O)c(NC4CC4)c3)c3ccccc23)C1 | 610 | 350 | 
C=CCNc1cc(-n2c3c(c4cc(F)ccc42)C(=O)CCC3)ccc1C(N)=O | 5400 | 250 | 
COc1ccc(CNc2cc(-n3c4c(c5ccccc53)C(=O)CCC4)ccc2C(N)=O)cc1 | > 10000 | > 10000 | 
NC(=O)c1ccc(-n2c3c(c4ccccc42)C(=O)CCC3)cc1N | > 10000 | 2900 | 
CN(C)CCNc1cc(-n2c3c(c4cc(F)ccc42)C(=O)CCC3)ccc1C(N)=O | 34000 | 1200 | 
N#Cc1cc(-n2c3c(c4ccccc42)C(=O)CCC3)ccc1C(N)=O | > 50000 | > 10000 | 
NC(=O)c1ccc(-n2c3c(c4ccccc42)C(=O)CCC3)cc1NC1CCC1 | 6800 | 310 | 
NC(=O)c1ccc(-n2c3c(c4ccccc42)C(=O)CCC3)cc1NCc1ccccc1 | > 10000 | > 10000 | 
NC(=O)c1ccc(-n2c3c(c4ccccc42)C(=O)CCC3)cc1NCC1CC1 | 1300 | 270 | 
NC(=O)c1ccc(-n2c3c(c4ccccc42)C(=O)CCC3)cc1Nc1ccccc1 | 2100 | 1000 | 
NC(=O)c1ccc(-n2c3c(c4ccccc42)C(=O)CCC3)cc1NC1CCOCC1 | 560 | 410 | IC50 [3]: 590 nM; IC50 (A-375 [4]): 400 nM; IC50 (A-375 [5]): 230 nM; IC50 (MDA-MB-231): 960 nM; IC50 (SK-MEL-5): 340 nM; IC50 [6]: 70 nM; IC50 (MCF7): 290 nM; IC50 (NCI-H460): 900 nM; IC50 (SW-620): 260 nM; IC50 (SK-BR-3 [7]): 560 nM; IC50 (HT-29): 370 nM; IC50 (LNCaP): 700 nM; IC50 (PC-3): 820 nM
NC(=O)c1ccc(-n2c3c(c4cc(F)ccc42)C(=O)CCC3)cc1NCCCN1CCOCC1 | 2800 | 1100 | 
COc1cc(-n2c3c(c4ccccc42)C(=O)CCC3)ccc1C(N)=O | > 50000 | > 10000 | 
COCCNc1cc(-n2c3c(c4ccccc42)C(=O)CCC3)ccc1C(N)=O | 8900 |  | 
NC(=O)c1ccc(-n2c3c(c4cc(F)ccc42)C(=O)CCC3)cc1NC1CC1 | 1300 | 250 | 
CC1CC(=O)c2c(n(-c3ccc(C(N)=O)c(Br)c3)c3ccccc23)C1 (centres undefined) |  | > 10000 | 
NC(=O)c1ccc(-n2c3c(c4ccccc42)C(=O)CCC3)cc1Br | > 10000 | > 10000 | 
